Reference: ChEMBL document CHEMBL4689842, “EUbOPEN Chemogenomics Library wave 1” (2021)

Tested on: HEK-293T
Experiment: Multiplex assay against HEK293T;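 for Population Tubulin-Different-Phenotype (%): share of the cells with healthy nuclei that show this phenotype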
Format: toxicity, cell-based
Conditions: human
In short: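 With compound added, live cells were imaged on a CQ1 microscope at 37°C and 5% CO2; staining with Hoechst33342, BioTracker Green Microtubule Cytoskeleton Dye, MitoTracker Red and Annexin V Alexa Fluor 680 had been done at seeding. The CellPathfinder machine-learning gating scheme split cells into Hoechst high-intensity objects or normal cells, normal cells into healthy, pyknosed or fragmented nuclei, and pyknosed cells into mitotic or apoptotic. The tubulin, mitochondrial-mass and membrane-permeability phenotypes are per cents of healthy-nucleus cells.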

[1] = 12 h, 1 µM, compound concentration 1 uM, replicate 1
[2] = 12 h, 1 µM, compound concentration 1 uM, replicate 2
[3] = 12 h, 10 µM, compound concentration 10 uM, replicate 1
[4] = 12 h, 10 µM, compound concentration 10 uM, replicate 2
[5] = 24 h, 1 µM, compound concentration 1 uM, replicate 1
[6] = 24 h, 1 µM, compound concentration 1 uM, replicate 2
[7] = 24 h, 10 µM, compound concentration 10 uM, replicate 1
[8] = 24 h, 10 µM, compound concentration 10 uM, replicate 2

Cn1nc(C(F)(F)F)cc1-c1cnc(N2CCc3cc(S(=O)(=O)Nc4c(F)cc(Cl)cc4F)cc(N4CCCC4=O)c32)nc1 [TP-020]
Population Apoptotic (%) [1]: 25% | Population Fragmented Nuclei (%) [1]: 10% | Population Healthy Nuclei (%) [1]: 71% | Population Hoechst High Intensity Objects (%) [1]: 10% | Population Membrane Permeable-Phenotype (%) [1]: 6% | Population Mitochondria Different-Phenotype (%) [1]: 9% | Population Mitotic Cells (%) [1]: 74% | Population Normal (%) [1]: 89% | Population Pyknosed Nuclei (%) [1]: 18% | Population Tubulin-Different-Phenotype (%) [1]: 16% | Total Cell Count [1]: 692 | Population Apoptotic (%) [2]: 16% | Population Fragmented Nuclei (%) [2]: 5% | Population Healthy Nuclei (%) [2]: 89% | Population Hoechst High Intensity Objects (%) [2]: 1% | Population Membrane Permeable-Phenotype (%) [2]: 9% | Population Mitochondria Different-Phenotype (%) [2]: 13% | Population Mitotic Cells (%) [2]: 83% | Population Normal (%) [2]: 98% | Population Pyknosed Nuclei (%) [2]: 5% | Population Tubulin-Different-Phenotype (%) [2]: 37% | Total Cell Count [2]: 1398 | Population Apoptotic (%) [3]: 17% | Population Fragmented Nuclei (%) [3]: 14% | Population Healthy Nuclei (%) [3]: 63% | Population Hoechst High Intensity Objects (%) [3]: 11% | Population Membrane Permeable-Phenotype (%) [3]: 2% | Population Mitochondria Different-Phenotype (%) [3]: 2% | Population Mitotic Cells (%) [3]: 82% | Population Normal (%) [3]: 88% | Population Pyknosed Nuclei (%) [3]: 21% | Population Tubulin-Different-Phenotype (%) [3]: 3% | Total Cell Count [3]: 565 | Population Apoptotic (%) [4]: 4% | Population Fragmented Nuclei (%) [4]: 9% | Population Healthy Nuclei (%) [4]: 86% | Population Hoechst High Intensity Objects (%) [4]: 1% | Population Mitochondria Different-Phenotype (%) [4]: 5% | Population Mitotic Cells (%) [4]: 95% | Population Normal (%) [4]: 98% | Population Pyknosed Nuclei (%) [4]: 4% | Population Tubulin-Different-Phenotype (%) [4]: 5% | Total Cell Count [4]: 1658 | Population Apoptotic (%) [5]: 21% | Population Fragmented Nuclei (%) [5]: 10% | Population Hoechst High Intensity Objects (%) [5]: 7% | Population Membrane Permeable-Phenotype (%) [5]: 12% | Population Mitochondria Different-Phenotype (%) [5]: 8% | Population Mitotic Cells (%) [5]: 78% | Population Normal (%) [5]: 92% | Population Pyknosed Nuclei (%) [5]: 8% | Population Tubulin-Different-Phenotype (%) [5]: 31% | Total Cell Count [5]: 805 | Population Apoptotic (%) [6]: 6% | Population Fragmented Nuclei (%) [6]: 12% | Population Healthy Nuclei (%) [6]: 81% | Population Hoechst High Intensity Objects (%) [6]: 1% | Population Membrane Permeable-Phenotype (%) [6]: 13% | Population Mitochondria Different-Phenotype (%) [6]: 6% | Population Mitotic Cells (%) [6]: 93% | Population Normal (%) [6]: 98% | Population Pyknosed Nuclei (%) [6]: 5% | Population Tubulin-Different-Phenotype (%) [6]: 47% | Total Cell Count [6]: 1839 | Population Apoptotic (%) [7]: 26% | Population Fragmented Nuclei (%) [7]: 11% | Population Healthy Nuclei (%) [7]: 77% | Population Hoechst High Intensity Objects (%) [7]: 5% | Population Membrane Permeable-Phenotype (%) [7]: 8% | Population Mitochondria Different-Phenotype (%) [7]: 1% | Population Mitotic Cells (%) [7]: 73% | Population Normal (%) [7]: 94% | Population Pyknosed Nuclei (%) [7]: 10% | Population Tubulin-Different-Phenotype (%) [7]: 7% | Total Cell Count [7]: 670 | Population Apoptotic (%) [8]: 3% | Population Fragmented Nuclei (%) [8]: 26% | Population Healthy Nuclei (%) [8]: 71% | Population Hoechst High Intensity Objects (%) [8]: 3% | Population Membrane Permeable-Phenotype (%) [8]: 5% | Population Mitochondria Different-Phenotype (%) [8]: 0% | Population Mitotic Cells (%) [8]: 96% | Population Normal (%) [8]: 96% | Population Pyknosed Nuclei (%) [8]: 2% | Population Tubulin-Different-Phenotype (%) [8]: 5% | Total Cell Count [8]: 2801
